Among the data in ChEMBL document CHEMBL1156707, “Insulin-releasing activity of a series of phenylalanine derivatives” (Eur J Med Chem, 2008) are Activity and EC50 values, retold here.

A short description of experiment [1]: Increase in insulin releasing activity in Syrian golden hamster HIT-T15 cells at 1 uM after 1 hr relative to control. It is filed as functional, Mesocricetus auratus. Summed up:
(§1)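 Pre-incubated 1 h, then 1 h with compound at a range of concentrations in DMSO, 37 °C; solvent-matched control. Insulin in medium measured by radioimmunoassay. Mean ± sd, n = 3; EC50 is concentration giving 50% increase in insulin release.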

Experiment [2] in a line: Increase in insulin releasing activity in Syrian golden hamster HIT-T15 cells at 100 uM after 1 hr relative to control. In kind it is functional, Mesocricetus auratus. An outline of the steps:
as §1

A short description of experiment [3]: Increase in insulin releasing activity in Syrian golden hamster HIT-T15 cells at 10 uM after 1 hr relative to control. It is filed as functional, Mesocricetus auratus. An outline of the steps:
as §1

Experiment [4] deals with Rattus norvegicus. The experiment is described as follows: Decrease in plasma glucose level in Sprague-Dawley rat at 3 mg/kg, po after 120 mins relative to control. In kind it is functional. Also noted: scale not given: the % may be the effect or the level left. An outline of the steps:
(§2)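 Normal SD rats (180–220 g), fasted overnight, 8–10 per group. Single oral dose 3 mg/kg in 0.5% CMC-Na vehicle, then oral glucose 2.5 g/kg immediately after. Caudal-vein blood drawn before dosing and at 15, 30, 60, 120, 180 min. Serum glucose measured by glucose oxidase method. Reported as % decrease versus vehicle control group.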

In experiment [5] the test system is Rattus norvegicus. Description: Decrease in plasma glucose level in Sprague-Dawley rat at 3 mg/kg, po after 30 mins relative to control. It is filed as functional. Also noted: scale not given: the % may be the effect or the level left. Summed up:
as §2

Experiment [6] relates to Rattus norvegicus. The experiment is described as follows: Decrease in plasma glucose level in Sprague-Dawley rat at 3 mg/kg, po after 180 mins relative to control. It is filed as functional. Also noted: scale not given: the % may be the effect or the level left. An outline of the steps:
as §2

Experiment [7] has as its system Rattus norvegicus. The experiment is described as follows: Decrease in plasma glucose level in Sprague-Dawley rat at 3 mg/kg, po after 15 mins relative to control. Set-up: scale not given: the % may be the effect or the level left. In kind it is functional. Summed up: as §2
The nature of experiment [8]: Increase in insulin releasing activity in Syrian golden hamster HIT-T15 cells after 1 hr. It is filed as functional, cell-based, Mesocricetus auratus. An outline of the steps:
as §1

In experiment [9] the test system is Rattus norvegicus. The experiment is described as follows: Decrease in plasma glucose level in Sprague-Dawley rat at 3 mg/kg, po after 60 mins relative to control. In kind it is functional. Set-up: scale not given: the % may be the effect or the level left. An outline of the steps: as §2
Experiment [10] concerns 3T3-L1. The experiment is described as follows: Effect on insulin sensitizing activity in mouse 3T3-L1 cells assessed as increase in triglyceride accumulation at 1 uM after 7 days. It is filed as functional. Summed up:
(§3)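 3T3-L1 preadipocytes in DMEM/10% FBS, grown to 2 days postconfluence. Differentiation induced with insulin, 0.5 mM IBMX and dexamethasone. Compound (1 or 10 mmol/L, DMSO diluted 1000-fold) present during first 4 days of differentiation; 0.1% DMSO negative control. Day 7: oil red O staining, dye extracted with isopropanol, OD 510 nm. Three or four independent experiments.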

Experiment [11] relates to 3T3-L1. The experiment is described as follows: Effect on insulin sensitizing activity in mouse 3T3-L1 cells assessed as increase in triglyceride accumulation at 10 uM after 7 days. It is filed as functional. An outline of the steps:
as §3

As for `CC(C)[C@H]1CC[C@H](C(=O)N[C@@H](Cc2ccc(OCCn3ccc4ccccc43)cc2)C(=O)O)CC1`, the Activity in experiment [1] amounted to 35.7%; in experiment [2], 146.6%; in [3], 74.9%.
In general, EC50 refers to the concentration that produces a half-maximal response. As to `Cc1oc(-c2ccccc2)nc1CCOc1ccc(C[C@@H](NC(=O)[C@H]2CC[C@H](C(C)C)CC2)C(=O)O)cc1`, the Activity came to 105.2% in experiment [1]; 17.3% in the experiment on Rattus norvegicus [4]; 36.4% in the experiment with Rattus norvegicus [5]; 487.4% in experiment [2]; 11.4% with Rattus norvegicus [6]; 21.2% in the experiment with Rattus norvegicus [7]. Further, the results for the Activity (in [3]; with Rattus norvegicus [9]) were 200.9% and 33.7%, respectively. This compound displayed an EC50 in experiment [8] of 120 nM.
Turning to `CC(C)[C@H]1CC[C@H](C(=O)N[C@@H](Cc2ccc(OCc3ccc(C(F)(F)F)cc3)cc2)C(=O)O)CC1`, the Activity in [1] was determined as 47.9%; in [2] it was 156.9%; in experiment [3], 76.7%.
Take `CC(C)[C@H]1CC[C@H](C(=O)N[C@@H](Cc2ccc(O)cc2)C(=O)O)CC1`: the Activity in experiment [1] worked out at 17.5%; in [2], 64.8%; in experiment [3], 35.4%.
As for `Cc1oc(-c2ccccc2)nc1CCOc1ccc(C[C@H](NC(=O)[C@H]2CC[C@H](C(C)C)CC2)C(=O)O)cc1`, the Activity turned out to be 68.5% in [1]; 11.3% in the experiment on Rattus norvegicus [4]; 38.14% in the experiment with 3T3-L1 [10]; 8.51% in the experiment on Rattus norvegicus [5]; 329.2% in experiment [2]; 2.07% in the experiment with Rattus norvegicus [6]. Moreover, the Activity was 4.73% with Rattus norvegicus [7], 46.01% in the experiment with 3T3-L1 [11], 131.2% in experiment [3] and 4.47% with Rattus norvegicus [9]. The EC50 in [8] amounted to 540 nM.
On to `CC(C)[C@H]1CC[C@H](C(=O)N[C@@H](Cc2ccc(OCCN(C)c3nc4ccccc4o3)cc2)C(=O)O)CC1`, for which the figures for the Activity in experiment [1], in [2] and in [3] were 35.5%, 126.9% and 72.8%, respectively.
Turning to `CC(C)[C@H]1CC[C@H](C(=O)N[C@@H](Cc2ccc(OCc3ccccc3)cc2)C(=O)O)CC1`, the Activity in experiment [1] turned out to be 53.1%; in [2] it was 225.9%; in experiment [3] it was 147.5%. The EC50 in experiment [8] amounted to 1050 nM.
Taken in the same sequence, the figures for `CCCCOc1ccc(C[C@H](NC(=O)[C@H]2CC[C@H](C(C)C)CC2)C(=O)O)cc1` were 73.4%, 326.2%, 136.7% and 550 nM.
Consider `CC(C)[C@H]1CC[C@H](C(=O)N[C@H](Cc2ccc(OCCN(C)c3nc4ccccc4o3)cc2)C(=O)O)CC1`, for which the Activity amounted to 24.8% in [1], 145.1% in [2] and 81.7% in [3].
As for `CC(C)[C@H]1CC[C@H](C(=O)N[C@H](Cc2ccc(OCc3ccc(C(F)(F)F)cc3)cc2)C(=O)O)CC1`, the figures for the Activity in experiment [1], in [2] and in experiment [3] were 29.8%, 152.1% and 85.6%, respectively.
With `CCCCOc1ccc(C[C@@H](NC(=O)[C@H]2CC[C@H](C(C)C)CC2)C(=O)O)cc1`, the Activity amounted to 58.9% in experiment [1], 261.6% in [2] and 107.1% in experiment [3]. Besides, the response in experiment [8] was half-maximal at 650 nM (EC50).
For `CCOc1ccc(C[C@@H](NC(=O)[C@H]2CC[C@H](C(C)C)CC2)C(=O)O)cc1`, in that order: 76.2%, 183.8%, 107.3% and 260 nM.
With `CC(C)[C@H]1CC[C@H](C(=O)N[C@@H](Cc2ccc(OCCN(C)c3ccccn3)cc2)C(=O)O)CC1`, the Activity is 26% in experiment [1], 83.7% in [2] and 41.5% in [3].
On to `CC(C)[C@H]1CC[C@H](C(=O)N[C@H](Cc2ccc(OCCN(C)c3ccccn3)cc2)C(=O)O)CC1`, for which the Activity in experiment [1] is listed as 24.4%; in experiment [2], 59.4%; in [3], 36.2%.
For `CC(C)[C@H]1CC[C@H](C(=O)N[C@H](Cc2ccc(O)cc2)C(=O)O)CC1`, in that order: 34.2%, 122.2% and 69.6%.
Taken in the same sequence, the figures for `CC(C)[C@H]1CC[C@H](C(=O)N[C@H](Cc2ccc(OCCn3ccc4ccccc43)cc2)C(=O)O)CC1` were 37.8%, 112% and 58.8%.
Regarding `CCOc1ccc(C[C@H](NC(=O)[C@H]2CC[C@H](C(C)C)CC2)C(=O)O)cc1`, the Activity in experiment [1] is given as 55.8%; in experiment [2], 151.3%; in experiment [3], 99.9%. Also, the concentration for a half-maximal effect (EC50) in [8] came to 960 nM.
For `CC(C)[C@H]1CC[C@H](C(=O)N[C@H](Cc2ccc(OCc3ccccc3)cc2)C(=O)O)CC1`, the Activity is 38.9% in experiment [1], 171.1% in experiment [2] and 94.4% in experiment [3]. Further, in experiment [8], the EC50 was found to be 2820 nM.
On to `CC(C)[C@H]1CC[C@H](C(=O)N[C@@H](Cc2ccccc2)C(=O)O)CC1` [(S)-NATEGLINIDE], for which the Activity in experiment [1] amounted to 26.4%; in experiment [2], 61.1%; in [3] it was 35.3%.
For the compound `O=C(O)[C@H](CC(=O)N1C[C@H]2CCCC[C@H]2C1)Cc1ccccc1` [MITIGLINIDE], the Activity in experiment [1] is recorded as 52.5%; with Rattus norvegicus [4], 87.3%; in the experiment on Rattus norvegicus [5], 36.2%; in experiment [2], 120%; in the experiment on Rattus norvegicus [6], 70.3%; in the experiment with Rattus norvegicus [7], 16.5%. For the same compound, the Activity worked out at 66% in experiment [3] and 61.7% with Rattus norvegicus [9]. The concentration giving a half-maximal response (EC50) in [8] is 708 nM.
For `CC(C)[C@H]1CC[C@H](C(=O)N[C@H](Cc2ccccc2)C(=O)O)CC1` [NATEGLINIDE], the Activity is on record as 36.3% in [1], 124.3% in experiment [2] and 66.8% in experiment [3]. The compound also showed an EC50 in [8] of 7590 nM.
Take `CN(CCOc1ccc(CC2SC(=O)NC2=O)cc1)c1ccccn1` (configuration not stated) [ROSIGLITAZONE]: the Activity in the experiment with 3T3-L1 [10] came to 38.8%; in the experiment with 3T3-L1 [11], 35.87%.
